Rows were chosen to be rich in hits. Some 2.2% of all compounds tested hit in one or more screens of this group.
mABHD4 FP: inhibitors of mouse ABHD4 | Q8VD66 | purified mABHD4, FP-Rh probe fluorescence polarization | inhibition, % at 8.92 µM | 370,000 tested, 0.54% active;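 active means inhibition exceeding the mean over every tested compound plus 3 SD, cut at about 30% in these data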;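 further: 0% = plate median of compound wells and 100% = S159A mutant with DMSO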
Target sequence (Q8VD66 whole entry, looked up): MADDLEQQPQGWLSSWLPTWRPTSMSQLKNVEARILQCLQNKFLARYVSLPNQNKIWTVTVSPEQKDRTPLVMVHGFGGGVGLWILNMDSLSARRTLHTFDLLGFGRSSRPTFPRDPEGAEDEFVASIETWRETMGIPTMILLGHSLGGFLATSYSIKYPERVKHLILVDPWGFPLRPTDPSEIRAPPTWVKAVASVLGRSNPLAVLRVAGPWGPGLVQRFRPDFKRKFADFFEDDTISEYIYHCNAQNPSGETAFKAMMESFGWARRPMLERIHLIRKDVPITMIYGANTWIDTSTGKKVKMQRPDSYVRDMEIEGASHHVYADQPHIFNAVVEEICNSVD
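Test system: mABHD4 protein | Buffer or medium: HEPES pH 7.0 buffer, 150 mM NaCl, 0.01% Pluronic F-127 | Probe or stimulus: FP-Rh fluorescent activity-based probe, added after compound pre-incubation | Timing: Pre-incubation 45 min, probe exposure 60 min, at 25 °C | Technique: Fluorescence polarization, excitation 525 nm, emission 598 nm, BODIPY TMR filters | Repeats: Single well per compound (singlicate)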
TCR-CD3 inh: blocks the human TCR-CD3 interaction; inhibition, % at 9.4 µM; TAMRA-labeled TCR probe fluorescence, biochemical; 360,000 tested, 0.37% active; AID 651800; in the data active means inhibition above about 19%;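 further: recombinant mutant TCR 2C K166C tagged with TAMRA read by polarization; 0% = receptor in buffer alone and 100% = receptor with positive control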
LEDGF integ inh: blocks HIV-1 LEDGF/p75-dependent DNA integration | 370,000 tested, 0.64% active | inhibition, % at 3.7 µM | TR-FRET IN-LEDGF/p75 DNA integration, Eu/Cy5;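 active means inhibition above the screen-wide mean plus 3 SD, cut at about 13% in these data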;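 further: signal is the Cy5 over europium emission ratio at 671 and 618 nm; 0% = plate median of compound wells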
SIAE primary: blocks human sialic acid acetylesterase; Q9HAT2; 370,000 tested, 0.69% active; inhibition, % at 9.66 µM; AID 1053197; SIAE FP-Rh probe binding, fluorescence polarization;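 active means inhibition above a cutoff: mean of compounds within the control limits plus 3 SD of those, cut at about 17% in these data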;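 further: 0% = plate median of compound wells and 100% = probe without SIAE protein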
HTRA1 inh: HTRA1 (human) protease inhibition; inhibition, % at 5.96 µM; 340,000 tested, 0.5% active; recombinant HTRA1, FP-rhodamine activity-based probe, fluorescence polarization; in the data active means inhibition above about 36%;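 further: 0% = enzyme with DMSO and 100% = wells lacking enzyme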
TDP2 inh: blocks human TDP2 phosphodiesterase activity; O95551; recombinant TDP2, T5PNP hydrolysis, p-nitrophenol absorbance 415 nm; inhibition, % at 12.8 µM; 370,000 tested, 0.34% active; AID 720702;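 active means inhibition above the mean of all tested compounds plus 3 SD, set per campaign, cut at about 25% in these data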;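 further: 0% = DMSO with enzyme and 100% = buffer with substrate but no TDP2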
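System: recombinant human TDP2 / Amount: 120 nM TDP2 per well / Also added: 5 mM T5PNP chromogenic substrate / Doses: 12.8 µM single point, 1% DMSO / Incubation: 2 h at 37 °C / Detection: p-Nitrophenol epi absorbance / Evaluation: % inhibition relative to enzyme-containing and enzyme-free wells / Repeats: singlicate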
SIAE inh conf: human SIAE inhibition, confirmation | shares compounds with SIAE primary | SIAE FP-Rh activity-based probe, fluorescence polarization | inhibition, % at 9.66 µM | 2,300 tested, 13% active;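 active means mean inhibition of the replicates above the hit cutoff set in the primary screen, cut at about 17% in these data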;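 further: 0% = SIAE with DMSO and probe and 100% = probe without SIAE; inhibitors lower polarization as more probe stays unbound to SIAE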
The depositor's hits bear a star; x = no result shown.

SMILES | mABHD4 FP | TCR-CD3 inh | LEDGF integ inh | SIAE primary | HTRA1 inh | TDP2 inh | SIAE inh conf
COc1ccccc1Cc1c(C2CCCCC2)nc2c(C)cc(Br)cn12 | -2.8 | -1.3 | -3.0 | -7.2 | x | -0.8 | x
COc1cc(CNC(=O)c2cc(C(=O)NCc3cc(OC)cc(OC)c3)n(C)n2)cc(OC)c1 | 0.8 | -3.0 | 5.2 | 19.9* | -18.3 | 4.8 | -5.5
C=CCNc1nc(NCc2ccc(NC(C)=O)cc2)c2sc(-c3ccccc3)cc2n1 | 24.5 | 0.2 | -6.7 | 38.8* | x | 0.8 | 37.3*
O=C(O)CCCCCCNC(=O)c1cncc(O)c1 | -0.7 | 8.4 | 3.3 | 23.1* | -0.7 | 7.4 | -1.8
COc1ccc(NC(=O)Cn2c(=O)oc3cc(Cl)ccc32)c(OC)c1 | -1.7 | 7.1 | 1.2 | 17.4* | -3.5 | 4.3 | 2.2
Cc1c(CC(=O)O)c(=O)oc2cc(OCc3nn[nH]n3)ccc12 | 0.7 | 7.5 | 0.6 | 18.0* | -1.8 | 1.5 | 2.6
CC/C(Cc1ccccc1)=N/NC(=O)c1cccc(Br)c1 | -6.1 | 4.5 | -1.3 | 18.5* | -10.2 | 0.2 | 0.0
CCc1nc2ccc(C(=O)Nc3cc(-c4ccccc4)ccc3OC)cn2c1N(CC)CCN(C)C | 20.2 | -7.2 | 0.2 | -6.2 | x | 8.9 | x
O=[N+]([O-])c1ccc(/C=N/Nc2nc(NCc3ccccc3)nc(N3CCOCC3)n2)cc1 | 2.7 | -0.8 | 5.5 | -2.6 | 6.4 | 4.5 | x
COc1cc(/C=N/NC(=O)CSc2cc(C)c(Br)cc2C)ccc1O | -4.1 | 4.1 | -4.3 | 9.7 | -16.2 | -5.8 | x
COCCNc1nc(-c2ccc(OC)cc2)c(-c2ccc(OC)cc2)s1 | 5.0 | -8.7 | -3.5 | 18.5* | 16.5 | -4.1 | 6.9
CCOc1ccc(/C=N/Nc2cc(N3CCOCC3)nc(C)n2)c(O)c1 | 8.2 | -11.1 | -2.0 | 31.3* | 4.7 | 5.0 | 26.2*
COc1ccccc1CN1CCCC(N2CCN(c3ccccc3OC)CC2)C1 (configuration not stated) | 3.1 | -4.0 | -0.5 | 0.0 | 6.7 | 15.0 | x
COc1ccc(N2C(=NC(=O)C3CCCCC3)SC3CS(=O)(=O)CC32)cc1Cl (configuration not stated) | 1.0 | 0.5 | 2.8 | 3.4 | -1.1 | -7.3 | x
CN(C)C(=S)N=Nc1[nH]c2ccccc2c1O | 3.1 | -3.1 | -3.9 | 20.7* | x | 8.8 | -8.8
NC(=O)c1cc(S(=O)(=O)N2CCCC2)ccc1OCCOc1ccccc1F | 8.2 | 2.4 | 2.3 | 21.3* | -3.2 | 13.7 | 0.7
C/C(=N\NC(=S)Nc1cccc(C)c1)c1cc2ccccc2o1 | 3.3 | 0.7 | 3.4 | 18.9* | -7.6 | -7.1 | 6.1
CCN1CCc2c(sc(NC(=O)Cc3ccccc3)c2C(N)=O)C1 | 2.9 | -1.7 | -3.5 | -0.6 | 4.9 | 10.2 | x
COCCN=c1scc(-c2ccc3c(c2)NC(=O)CO3)n1/N=C(\C)c1ccc(O)cc1 | 12.2 | 3.0 | 0.0 | 11.1 | 10.0 | -2.8 | x
O=C(O)c1cc2ccccc2c2c1C(=O)c1ccccc1-2 | 3.4 | 2.9 | 0.3 | -1.1 | 0.9 | -1.8 | x
COC(=O)C1CN(CC(C)C)CCS(=O)(=O)N1Cc1ccc(C(F)(F)F)cc1 (configuration not stated) | -8.5 | x | 6.4 | 14.9 | x | -10.3 | x
COc1cccc(-c2noc(C(C)n3nc(C)c([N+](=O)[O-])c3C)n2)c1 (configuration not stated) | -13.4 | 0.0 | 4.2 | 34.4* | -7.3 | -20.6 | -0.6
CCOC(=O)c1ccc(S(=O)(=O)NNc2ccc(C(F)(F)F)cn2)cc1 | -3.1 | -5.8 | 0.3 | -0.2 | 5.4 | -0.8 | x
COc1cc(/C=N/NC(=O)c2ccc(CSc3nc4ccccc4[nH]3)cc2)ccc1O | -22.4 | -6.6 | 3.0 | 18.6* | x | -9.7 | 2.9
CCCCNC(=O)C[C@@H]1C(=O)N2CCCC3=C2[C@@]1(C(=O)OCC)CCC3 | -1.4 | x | -0.4 | 1.3 | x | 0.0 | x
CCCCC(=O)NCCNC(=O)c1cc(OCC(F)(F)F)ccc1OCC(F)(F)F | 0.2 | -5.8 | 4.1 | 26.3* | 10.2 | 3.1 | 3.9
COc1cc(OC)c(OC)cc1/C=N/NC(=O)C[n+]1ccccc1 | 3.8 | 7.5 | 0.0 | 48.7* | -0.9 | -7.1 | -2.5

Source: PubChem (The Scripps Research Institute Molecular Screening Center)
